Sampled rows, rich in hits. Any-hit rate of the full collection: about 2.3%.
Scp-1 inhibitor = Scp-1 phosphatase inhibitors, primary screen, biochemical, colorimetric, uHTS. Carboxy-terminal domain RNA polymerase II polypeptide A small phosphatase 1 (Homo …. inhibition, % at 20 µM. Recombinant Scp1, phosphopeptide, malachite green phosphate absorbance. AID 493091, 2011. 0.88% of 340,000 active;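 active means inhibition above about 50% at 20 µM, limit read from the data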;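 further: plate controls were DMSO wells with enzyme for no effect and wells lacking enzyme for full effect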
Target sequence (Q9GZU7 76-261 limits assumed): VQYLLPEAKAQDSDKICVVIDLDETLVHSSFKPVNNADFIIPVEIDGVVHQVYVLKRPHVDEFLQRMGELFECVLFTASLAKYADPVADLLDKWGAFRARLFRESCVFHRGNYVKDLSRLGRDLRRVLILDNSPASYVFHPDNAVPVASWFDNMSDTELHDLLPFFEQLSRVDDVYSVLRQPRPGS
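Material – SCP-1 phosphatase catalytic domain, residues 76-261 · Buffer or medium – Acidic Tris acetate buffer with magnesium and detergent · Also added – Phospho 17-mer peptide substrate · Compound – single 20 µM dose, 1% DMSO · Times – 45 min room-temperature reaction, 5 min colour, 30 min stabiliser · Technique – Phosphate-binding colour reagent, absorbance read at 630 nm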
Rpn11 inh = Rpn11 (PSMD14) deubiquitinase inhibitors, primary screen, biochemical, fluorescence polarization, uHTS. 0.59% of 360,000 active. inhibition, % at 20 µM. 26S proteasome non-ATPase regulatory subunit 14 (Homo sapiens), O00487. human 26S proteasome, Ub4-pepOG fluorescence polarization; 20S core pre-blocked with epoxomicin;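 active means inhibition at 20 µM, scaled to each plate's controls, above about 33%, limit read from the data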
Target sequence (O00487 whole entry, looked up): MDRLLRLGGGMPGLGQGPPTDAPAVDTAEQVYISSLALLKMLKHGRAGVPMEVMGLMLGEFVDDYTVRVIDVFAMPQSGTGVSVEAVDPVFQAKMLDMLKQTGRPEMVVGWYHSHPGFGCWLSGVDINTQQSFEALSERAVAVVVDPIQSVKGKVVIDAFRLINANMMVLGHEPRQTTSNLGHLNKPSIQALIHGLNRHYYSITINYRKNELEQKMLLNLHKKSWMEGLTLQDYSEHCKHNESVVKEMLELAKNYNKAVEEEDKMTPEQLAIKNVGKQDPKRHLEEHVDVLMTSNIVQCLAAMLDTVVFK
SUMO1 PPI mod = modulators of SUMO1 protein-protein interactions, primary screen, biochemical, uHTS; 0.33% of 360,000 active; Small ubiquitin-related modifier 1 (Homo sapiens), P63165; AID 602429, 2012; SUMO1 binding to a labelled peptide, TR-FRET, 1 h; inhibition, % at 20 µM; in the data active means inhibition above about 37%
Target sequence (P63165 whole entry, looked up): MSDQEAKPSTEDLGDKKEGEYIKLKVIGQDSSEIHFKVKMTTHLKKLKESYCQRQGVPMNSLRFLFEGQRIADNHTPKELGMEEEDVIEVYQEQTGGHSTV
STEP block = STEP phosphatase inhibitors, primary screen, biochemical, fluorescence intensity, uHTS; Tyrosine-protein phosphatase non-receptor type 5 (Homo sapiens), P54829; recombinant STEP, OMFP fluorogenic substrate; inhibition, % at 20 µM; 0.25% of 360,000 active; AID 588621, 2011;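 active means inhibition at 20 µM, scaled per plate between control wells, above about 37%, limit read from the data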;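 further: 0% = DMSO with enzyme and substrate and 100% = substrate only without enzyme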
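System: STEP (striatal-enriched tyrosine phosphatase) enzyme, cell-free; medium: Bis-Tris pH 6.0 buffer with DTT, detergent; dosing: 20 µM, 1% DMSO; times: reaction 20 min, ambient temperature; detection: fluorescence, 480/540 nm; read-out basis: normalized % inhibition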
DNMT1 block = human DNMT1 methyltransferase inhibitors, primary screen, biochemical, molecular beacon, fluorescence, HinP1I cleavage, uHTS; DNA (cytosine-5)-methyltransferase 1 (Homo sapiens), P26358; inhibition (reported as % activation of signal), % at 10 µM; 0.83% of 360,000 active; AID 588458, 2011; in the data active means inhibition above about 50%
LMPTP block = LMPTP phosphatase inhibitors, primary screen, biochemical, fluorescence intensity, uHTS; 0.22% of 360,000 active; AID 651560, 2012; inhibition, % at 20 µM; recombinant LMPTP-A, OMFP fluorogenic substrate; Low molecular weight phosphotyrosine protein phosphatase (Homo sapiens), P24666;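 active means compounds that cut the enzyme signal by at least half of the control window in the single-dose screen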;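 further: plate controls were DMSO wells with enzyme plus substrate for no effect and substrate without enzyme for full effect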
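Test system – LMPTP-A enzyme · Amount – LMPTP-A at 0.625 nM final in the reaction · Buffer or medium – Bis-Tris pH 6.0, DTT, detergent · Reagent – OMFP 400 µM · Doses – single 20 µM dose · Schedule – reaction 50 min, room temperature, dark · Detection – fluorescence intensity of OMFP turnover product · Evaluation – percent inhibition versus substrate-only and uninhibited controls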
Scp-1 conf = Scp-1 phosphatase inhibitors, retest, confirmation, biochemical, colorimetric, single concentration; shares compounds with Scp-1 inhibitor; AID 540281, 2011; 61% of 2,500 active; recombinant SCP-1 catalytic domain, phosphate release, malachite green absorbance; inhibition, % at 20 µM;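 further: plate controls were DMSO with enzyme for no effect and buffer wells lacking enzyme for full effect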
MG interference = colorimetric readout interference by compounds, confirmation, artefact control for Scp-1 inhibitor project, biochemical, single concentration. 2,500 tested, under 10 active. shares compounds with Scp-1 inhibitor. apparent inhibition (interference), % at 20 µM. Colorimetric interference counterscreen, malachite green absorbance 630 nm;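 further: compounds added after enzyme reaction finished so only phosphate colour detection is probed; plate controls were DMSO wells with completed Scp-1 reaction for no effect and substrate wells lacking enzyme for full effect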
Scp1 DSF = Scp-1 binding by thermal shift, confirmation, orthogonal assay for Scp-1 inhibitor project, biophysical, differential scanning fluorimetry; shares compounds with Scp-1 inhibitor; Recombinant SCP1, Sypro Orange thermal shift Tm; thermal shift relative to vanadate control, % at 40 µM; 25% of 1,500 active; AID 540329, 2011;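 active means substances whose mean melting-temperature shift, as a percentage of the reference inhibitor's shift, reaches about 5.3%, limit read from the data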;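 further: 0% = Tm of DMSO wells and 100% = Tm with sodium orthovanadate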
Numbers without * were called inactive.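 How the source made its calls, unless noted: active means inhibition of at least 30% at 20 µM; inactive means the rest.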

What do the screens show for `Cc1ccc(C(=O)O)cc1NC(=O)c1ccc2c(c1)C(=O)N(c1ccc([N+](=O)[O-])cc1)C2=O`?
Scp-1 inhibitor: 67*; Rpn11 inh: 4; SUMO1 PPI mod: -20; STEP block: 15; DNMT1 block: 2; LMPTP block: 7; Scp-1 conf: 62*; MG interference: -4; Scp1 DSF: 4

What do the screens show for `C[C@H](CO)N1C[C@H](C)[C@@H](CN(C)S(=O)(=O)c2ccccc2)Oc2ccc(NS(=O)(=O)c3ccccc3)cc2C1=O`?
Scp-1 inhibitor: 24; Rpn11 inh: -5; SUMO1 PPI mod: 0; STEP block: -2; DNMT1 block: 3; LMPTP block: -1

What do the screens show for `CCOC(=O)N1CCC(NC(=O)c2cccc3c2C(=O)N(c2ccc(OC)cc2)C3)CC1`?
Scp-1 inhibitor: 52*; Rpn11 inh: -7; SUMO1 PPI mod: 8; STEP block: 4; DNMT1 block: 30; LMPTP block: 3; Scp-1 conf: 49*; MG interference: -10; Scp1 DSF: 3

Results for COc1cc2c(cc1OC)CN(C(=S)NC(=O)c1ccccc1)CC2 ?
Scp-1 inhibitor: 7; Rpn11 inh: 1; SUMO1 PPI mod: 1; STEP block: 0; DNMT1 block: -3; LMPTP block: 0

Results for CC(NCc1ccc2c(c1)OCO2)C(=O)NC1CCCCC1 (configuration not stated) ?
Scp-1 inhibitor: -8; Rpn11 inh: 0; SUMO1 PPI mod: -2; STEP block: 2; DNMT1 block: 4; LMPTP block: -2

How did Cn1nc(C(=O)NNC(=O)Cc2ccc(S(=O)(=O)N3CCOCC3)s2)c2ccccc2c1=O do in these assays?
Scp-1 inhibitor: -10; Rpn11 inh: 6; SUMO1 PPI mod: -4; STEP block: -1; DNMT1 block: -1; LMPTP block: -1

How did CCc1ccccc1NC(=O)CNC(=O)CCc1nc2sc3c(c2c(=O)[nH]1)CCCC3 do in these assays?
Scp-1 inhibitor: 70*; Rpn11 inh: 24; SUMO1 PPI mod: 9; STEP block: 7; DNMT1 block: 40; LMPTP block: 10; Scp-1 conf: 66*; MG interference: -18; Scp1 DSF: -3

What do the screens show for `CCN(C[C@H]1N[C@@](Cc2ccccc2)(C(=O)OC)[C@H]2C(=O)N(C)C(=O)[C@@H]12)C(=O)COC`?
Scp-1 inhibitor: 50*; Rpn11 inh: -6; SUMO1 PPI mod: 2; STEP block: -4; DNMT1 block: 4; LMPTP block: 1; Scp-1 conf: -2; MG interference: -3

How did Cc1cccc(-n2ccc(=O)c(C(=O)Nc3ccc(S(=O)(=O)Nc4nccs4)cc3)n2)c1 do in these assays?
Scp-1 inhibitor: -5; Rpn11 inh: 3; SUMO1 PPI mod: 6; STEP block: 2; DNMT1 block: -1; LMPTP block: 5

How did CN(C)C(=O)c1ccc(NC(=O)c2cc(-c3ccco3)nc3ccccc23)cc1 do in these assays?
Scp-1 inhibitor: 66*; Rpn11 inh: -4; SUMO1 PPI mod: -12; STEP block: 13; DNMT1 block: 50*; LMPTP block: 12; Scp-1 conf: 58*; MG interference: -5; Scp1 DSF: 5

How did CCOc1ccc(/C=C2\SC(=S)N(CCC(=O)Nc3ccccc3C(=O)O)C2=O)cc1 do in these assays?
Scp-1 inhibitor: 64*; Rpn11 inh: 6; SUMO1 PPI mod: 8; STEP block: 3; DNMT1 block: 1; LMPTP block: 3; Scp-1 conf: 44*; MG interference: -18; Scp1 DSF: 18*

What do the screens show for `CCN(CC)C(=O)COc1ccc2oc(-c3ccco3)cc(=O)c2c1`?
Scp-1 inhibitor: 74*; Rpn11 inh: 0; SUMO1 PPI mod: -13; STEP block: 4; DNMT1 block: 20; LMPTP block: 3; Scp-1 conf: 49*; MG interference: -4; Scp1 DSF: -1

Results for COc1ccc2oc(=O)cc(-c3cc4cccc(OC)c4o3)c2c1 ?
Scp-1 inhibitor: -5; Rpn11 inh: 2; SUMO1 PPI mod: 1; STEP block: 1; DNMT1 block: 1; LMPTP block: 0

How did O=C(NC1CCN(C(=O)c2cccs2)CC1)c1ccccc1 do in these assays?
Scp-1 inhibitor: -4; Rpn11 inh: 3; SUMO1 PPI mod: -3; STEP block: -1; DNMT1 block: 3; LMPTP block: -1

How did Cc1ccc(-n2nnnc2SCC(=O)NNC(=O)c2ccc([N+](=O)[O-])cc2)cc1 do in these assays?
Scp-1 inhibitor: 50*; Rpn11 inh: 26; SUMO1 PPI mod: -16; STEP block: 16; DNMT1 block: 1; LMPTP block: 31; Scp-1 conf: 41*; MG interference: -11; Scp1 DSF: 0

What do the screens show for `Cc1ccccc1S(=O)(=O)Oc1cccc2c(O)cccc12`?
Scp-1 inhibitor: -8; Rpn11 inh: 5; SUMO1 PPI mod: 0; STEP block: 0; DNMT1 block: -32; LMPTP block: 1

What do the screens show for `Nc1ccccc1C(=O)C[C@H](N)C(=O)O`?
Scp-1 inhibitor: -6; Rpn11 inh: 5; SUMO1 PPI mod: 2; STEP block: 1; DNMT1 block: 0; LMPTP block: -1

What do the screens show for `O=C(OCc1nc2ccccc2s1)c1cccc(S(=O)(=O)N2CCOCC2)c1`?
Scp-1 inhibitor: -18; Rpn11 inh: 0; SUMO1 PPI mod: 1; STEP block: 0; DNMT1 block: -1; LMPTP block: 1

High-throughput results: PubChem BioAssay, Sanford-Burnham Center for Chemical Genomics
